Experimental data reported in ChEMBL document CHEMBL1146076, “Identification of potent and selective inhibitors of PDGF receptor autophosphorylation” (J Med Chem, 2006).

Experiments:
[1] = molecular target: Platelet-derived growth factor receptor alpha (Homo sapiens, UniProt P16234); experiment: Inhibition of PDGFR alpha phosphorylation in G292 cell; type: functional, cell-based
Procedure, shortened: (§1)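 Cell-based ELISA on intact cells: PDGFR-α in G292 cells, c-kit in M07e cells, both quiesced in 0.1% FBS medium. Serial compound concentrations were added for 1 h at 37 °C, then 50 ng/mL PDGF-AA (G292) or SCF (M07e) was added. Lysates were captured on anti-phosphotyrosine (PY-20) plates overnight at 4 °C. Detection used anti-PDGFR-α or anti-c-kit plus HRP, read at A450. IC50 is the mean of two tests.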

[2] = molecular target: Mast/stem cell growth factor receptor Kit (Homo sapiens, UniProt P10721); experiment: Inhibition of c-kit receptor phosphorylation in M07e cell; type: functional, cell-based; procedure, shortened: as §1
Sequence of Mast/stem cell growth factor receptor Kit (P10721 whole entry): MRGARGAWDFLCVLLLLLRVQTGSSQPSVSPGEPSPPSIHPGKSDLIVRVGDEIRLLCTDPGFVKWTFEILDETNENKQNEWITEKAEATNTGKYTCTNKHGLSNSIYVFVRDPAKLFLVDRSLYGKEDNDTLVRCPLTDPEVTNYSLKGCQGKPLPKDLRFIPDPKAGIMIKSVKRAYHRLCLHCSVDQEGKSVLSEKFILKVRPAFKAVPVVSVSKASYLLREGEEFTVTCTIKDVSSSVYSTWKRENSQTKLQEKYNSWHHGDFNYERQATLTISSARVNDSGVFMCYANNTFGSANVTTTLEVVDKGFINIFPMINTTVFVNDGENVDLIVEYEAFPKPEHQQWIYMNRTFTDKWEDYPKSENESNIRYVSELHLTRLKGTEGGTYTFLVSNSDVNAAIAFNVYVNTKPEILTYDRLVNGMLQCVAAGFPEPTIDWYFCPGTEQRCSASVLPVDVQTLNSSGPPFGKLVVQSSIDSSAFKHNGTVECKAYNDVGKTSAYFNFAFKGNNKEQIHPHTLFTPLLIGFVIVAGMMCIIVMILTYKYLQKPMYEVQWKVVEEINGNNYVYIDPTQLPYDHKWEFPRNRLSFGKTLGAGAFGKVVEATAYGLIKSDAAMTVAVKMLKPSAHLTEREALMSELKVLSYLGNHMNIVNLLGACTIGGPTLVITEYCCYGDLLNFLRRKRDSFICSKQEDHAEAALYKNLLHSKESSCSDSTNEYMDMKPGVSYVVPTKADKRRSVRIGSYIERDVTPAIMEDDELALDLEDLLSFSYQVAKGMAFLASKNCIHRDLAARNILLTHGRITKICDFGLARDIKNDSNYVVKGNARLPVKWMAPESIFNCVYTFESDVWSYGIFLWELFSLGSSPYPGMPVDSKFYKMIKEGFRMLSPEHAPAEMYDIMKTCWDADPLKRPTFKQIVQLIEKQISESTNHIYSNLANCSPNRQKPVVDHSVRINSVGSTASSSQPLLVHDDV

Sequence of Platelet-derived growth factor receptor alpha (P16234 whole entry): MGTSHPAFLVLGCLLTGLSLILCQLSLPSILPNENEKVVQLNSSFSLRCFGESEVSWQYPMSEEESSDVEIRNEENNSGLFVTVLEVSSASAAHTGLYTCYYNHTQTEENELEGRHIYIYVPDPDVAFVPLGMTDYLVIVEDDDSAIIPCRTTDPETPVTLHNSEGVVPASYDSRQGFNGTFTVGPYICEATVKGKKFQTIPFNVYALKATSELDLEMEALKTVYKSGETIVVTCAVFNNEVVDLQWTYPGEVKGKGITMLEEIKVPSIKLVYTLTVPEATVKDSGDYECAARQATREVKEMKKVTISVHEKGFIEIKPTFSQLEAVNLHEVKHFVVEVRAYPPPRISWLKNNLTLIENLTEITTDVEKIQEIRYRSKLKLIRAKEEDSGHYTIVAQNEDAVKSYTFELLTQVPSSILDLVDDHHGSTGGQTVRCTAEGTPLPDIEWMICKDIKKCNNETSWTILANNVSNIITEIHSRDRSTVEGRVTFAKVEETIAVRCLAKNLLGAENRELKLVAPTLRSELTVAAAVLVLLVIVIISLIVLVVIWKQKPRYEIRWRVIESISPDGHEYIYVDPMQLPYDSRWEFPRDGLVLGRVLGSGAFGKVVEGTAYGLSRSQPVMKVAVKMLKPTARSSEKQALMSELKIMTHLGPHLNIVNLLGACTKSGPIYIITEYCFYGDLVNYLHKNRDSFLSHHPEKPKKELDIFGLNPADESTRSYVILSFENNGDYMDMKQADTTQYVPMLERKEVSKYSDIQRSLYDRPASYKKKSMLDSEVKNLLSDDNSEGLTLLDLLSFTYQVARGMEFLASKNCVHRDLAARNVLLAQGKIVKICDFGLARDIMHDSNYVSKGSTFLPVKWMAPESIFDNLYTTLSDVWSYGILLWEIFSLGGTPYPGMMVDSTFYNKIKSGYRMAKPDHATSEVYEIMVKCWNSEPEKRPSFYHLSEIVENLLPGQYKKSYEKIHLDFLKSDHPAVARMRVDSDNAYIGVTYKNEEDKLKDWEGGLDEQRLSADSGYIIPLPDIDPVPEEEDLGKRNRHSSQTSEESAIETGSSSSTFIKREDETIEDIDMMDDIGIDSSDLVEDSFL

COc1cc2nccc(Oc3ccc(NC(=S)NC(=O)c4ccccc4Cl)cc3)c2cc1OC
IC50 [1]: 5 nM

COc1cc2nccc(Oc3ccc(NC(=S)NC(=O)C4CCCCC4)cc3)c2cc1OC
IC50 [1]: 15 nM

COc1cc2ncnc(Oc3ccc(NC(=O)NCCC4CCCCC4)cc3)c2cc1OC
IC50 [2]: < 30 nM
IC50 [1]: 9 nM

COc1cc2ncnc(Oc3ccc(NC(=S)NCc4ccccc4)cc3)c2cc1OC
IC50 [2]: 303 nM
IC50 [1]: 46 nM

COc1cc2ncnc(Oc3ccc(NC(=O)NC4CCCCC4)cc3)c2cc1OC
IC50 [2]: 27 nM
IC50 [1]: 7 nM

COc1cc2nccc(Oc3ccc(NC(=S)NC4CCCCC4)cc3)c2cc1OC
IC50 [2]: 69 nM
IC50 [1]: 40 nM

COc1cc2nccc(Oc3ccc(NC(=O)NC4CCCCC4)cc3)c2cc1OC
IC50 [2]: 22 nM
IC50 [1]: 12 nM

COc1cc2nccc(Oc3ccc(NC(=S)NC(=O)c4ccccc4)cc3)c2cc1OC
IC50 [1]: 8 nM

COc1cc2nccc(Oc3ccc(NC(=O)Oc4ccccc4)cc3)c2cc1OC
IC50 [1]: 5 nM

COc1cc2ncnc(Oc3ccc(NC(=S)NCC4CCCCC4)cc3)c2cc1OC
IC50 [2]: 153 nM
IC50 [1]: 37 nM

COc1cc2nccc(Oc3ccc(NC(=O)OCCC4CCCCC4)cc3)c2cc1OC
IC50 [2]: 80 nM
IC50 [1]: 18 nM

COc1cc2nccc(Oc3ccc(NC(=O)NCCC4CCCCC4)cc3)c2cc1OC
IC50 [2]: < 30 nM
IC50 [1]: 6 nM
